We go through 40 compounds from ChEMBL document CHEMBL1145047, “Design, synthesis, and evaluation of substituted phenylpropanoic acid derivatives as human peroxisome proliferator activated receptor activators. Discovery of potent and human peroxisome proliferator activated receptor alpha subtype-selective activators” (J Med Chem, 2003).

Activity calls are given as the source filed them. The rule behind the calls is not given here.

Assay [1] has as its target T1, Peroxisome proliferator-activated receptor alpha (Homo sapiens, UniProt Q07869).
T1 sequence (Q07869 whole entry): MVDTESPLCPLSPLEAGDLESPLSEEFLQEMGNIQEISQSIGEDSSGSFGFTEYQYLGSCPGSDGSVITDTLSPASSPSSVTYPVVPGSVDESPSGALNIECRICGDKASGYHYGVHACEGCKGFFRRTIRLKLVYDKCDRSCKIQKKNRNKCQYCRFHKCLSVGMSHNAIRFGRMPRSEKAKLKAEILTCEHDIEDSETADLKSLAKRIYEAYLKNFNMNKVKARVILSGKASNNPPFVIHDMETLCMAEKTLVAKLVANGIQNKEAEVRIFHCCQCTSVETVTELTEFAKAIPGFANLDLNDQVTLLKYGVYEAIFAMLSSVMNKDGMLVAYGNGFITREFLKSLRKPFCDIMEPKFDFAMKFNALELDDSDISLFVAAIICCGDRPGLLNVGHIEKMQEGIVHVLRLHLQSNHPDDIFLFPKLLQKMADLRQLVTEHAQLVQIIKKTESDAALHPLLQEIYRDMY
Format: functional, cell-based.

The target of assay [2] is T2, Peroxisome proliferator-activated receptor delta (Homo sapiens, UniProt Q03181).
T2 sequence (Q03181 whole entry): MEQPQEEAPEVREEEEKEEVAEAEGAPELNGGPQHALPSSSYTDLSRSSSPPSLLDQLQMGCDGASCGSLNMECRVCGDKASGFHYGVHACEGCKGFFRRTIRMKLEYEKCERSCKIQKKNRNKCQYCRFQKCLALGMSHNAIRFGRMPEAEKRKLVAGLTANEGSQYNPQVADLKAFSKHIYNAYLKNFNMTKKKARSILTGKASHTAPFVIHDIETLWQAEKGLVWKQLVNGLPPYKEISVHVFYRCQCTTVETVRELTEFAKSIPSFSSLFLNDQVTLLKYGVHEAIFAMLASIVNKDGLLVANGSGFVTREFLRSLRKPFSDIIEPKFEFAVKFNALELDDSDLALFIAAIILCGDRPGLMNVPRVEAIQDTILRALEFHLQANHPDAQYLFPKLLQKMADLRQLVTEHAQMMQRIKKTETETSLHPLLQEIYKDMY
Kind of assay: (§1) Agonist activity on Gal4 chimeric human Peroxisome proliferator activated receptor delta expressed in CHO-K1 cells. Type of assay: functional, cell-based.

In assay [3] the target is T3, Peroxisome proliferator-activated receptor gamma (Homo sapiens, UniProt P37231).
T3 sequence (P37231 whole entry): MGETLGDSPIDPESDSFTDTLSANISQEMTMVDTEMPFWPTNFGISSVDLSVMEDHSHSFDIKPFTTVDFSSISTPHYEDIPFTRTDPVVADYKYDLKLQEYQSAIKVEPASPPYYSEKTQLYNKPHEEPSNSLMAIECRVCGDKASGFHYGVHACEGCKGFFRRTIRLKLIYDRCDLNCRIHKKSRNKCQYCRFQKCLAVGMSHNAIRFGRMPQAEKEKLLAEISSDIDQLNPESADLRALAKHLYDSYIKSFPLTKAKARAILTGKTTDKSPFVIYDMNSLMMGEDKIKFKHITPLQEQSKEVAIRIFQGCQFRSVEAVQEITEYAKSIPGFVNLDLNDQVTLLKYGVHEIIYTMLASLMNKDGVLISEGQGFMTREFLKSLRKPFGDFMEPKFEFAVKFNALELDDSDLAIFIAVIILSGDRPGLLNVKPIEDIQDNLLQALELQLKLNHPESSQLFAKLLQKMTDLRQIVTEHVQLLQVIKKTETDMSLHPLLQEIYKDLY

For assay [4], the target named is T4, Peroxisome proliferator-activated receptor delta (Homo sapiens) (UniProt Q03181).
T4 sequence (whole entry): T2 sequence (Q03181 whole entry)
Kind of assay: In vitro effective concentration for agonist activity on human Peroxisome proliferator activated receptor delta-GAL4 chimeric receptor in transfected CHO-K1 cells; inactive. Type of assay: functional, cell-based. The procedure, abridged: (§2)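 GAL4–human PPAR LBD chimera, reporter assay in CHO-K1 cells. Cells seeded at 5 × 10⁴/well in Ham's F12 with 10% FCS for 24 h at 37 °C. Cotransfected for 2 h (lipofectamine) per well with 40 ng GAL4/PPAR LBD, 400 ng pFR-Luc and 5 ng pRL-TK. Compounds applied for 20 h at 37 °C, then luciferase read from cell lysates. EC50 is 50% of maximal reporter activity, from curve fit, n = 3.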

Assay [5] concerns the target T5, Peroxisome proliferator-activated receptor gamma (Homo sapiens) (UniProt P37231).
T5 sequence (whole entry): T3 sequence (P37231 whole entry)
Kind of assay: In vitro effective concentration for agonist activity on human Peroxisome proliferator activated receptor gamma-Gal4 chimeric receptor in transfected CHO-K1 cells at 10 uM. Type of assay: functional, cell-based.

The target of assay [6] is T4, Peroxisome proliferator-activated receptor delta (Homo sapiens). The description is as §1. Type of assay: functional, cell-based. In outline:
as §2

Assay [7] addresses T6, Peroxisome proliferator-activated receptor alpha (Homo sapiens) (UniProt Q07869).
T6 sequence (whole entry): T1 sequence (Q07869 whole entry)
Put plainly: Agonist activity on Gal4 chimeric human Peroxisome proliferator activated receptor alpha expressed in CHO-K1 cells. Type of assay: functional, cell-based. In outline:
as §2

Assay [8] has as its target T4, Peroxisome proliferator-activated receptor delta (Homo sapiens). Put plainly: In vitro effective concentration for agonist activity on human Peroxisome proliferator activated receptor delta-GAL4 chimeric receptor in transfected CHO-K1 cells at 10 uM; inactive. Type of assay: functional, cell-based.

As a reminder, the EC50 is the concentration that produces a half-maximal response. Read a high EC50 as weaker potency.

On to `CCC(Cc1ccc(OC)c(C(=O)NCc2ccc(Oc3ccccc3)cc2)c1)C(=O)O` (stereo not given), for which the concentration giving a half-maximal response (EC50) in assay [1] came out at 0.09 µM; in assay [2], 3 µM; in assay [3] it was 2.4 µM.
The compound `CCC(Cc1ccc(OC)c(C(=O)NCc2ccc(Cl)cc2)c1)C(=O)O` (stereo not given) displayed an EC50 in assay [1] of 3 µM. Besides, the IA result in assay [4] and in assay [5] was “inactive” in each case.
With `COc1ccc(CCCC(=O)O)cc1C(=O)NCc1ccc(C(F)(F)F)cc1`, in assay [6], the IA result was “inactive”.
`COc1ccc(C(=O)O)cc1C(=O)NCc1ccc(C(F)(F)F)cc1`: the IA entry in assay [7], in assay [6] and in assay [5] was “inactive” throughout.
On to `CCC(Cc1ccc(OC)c(NC(=O)Cc2ccc(C(F)(F)F)cc2)c1)C(=O)O` (stereo not given), for which the IA result in assay [6] and in assay [5] was “inactive” throughout.
Consider `CCC(CC)(Cc1ccc(OC)c(C(=O)NCc2ccc(C(F)(F)F)cc2)c1)C(=O)O`, for which the IA result in assay [6] and in assay [5] was “inactive” throughout.
As for `COc1ccc(CC(OC)C(=O)O)cc1C(=O)NCc1ccc(C(F)(F)F)cc1` (stereo not given), the IA entry in assay [6] and in assay [5] was “inactive” each time.
In the case of `COc1ccc(CC(SCc2ccccc2)C(=O)O)cc1C(=O)NCc1ccc(C(F)(F)F)cc1` (stereo not given), the IA result in assay [7], in assay [6] and in assay [5] was “inactive” each time.
For the compound `COc1ccc(CC(C)C(=O)O)cc1C(=O)NCc1ccc(C(F)(F)F)cc1` (stereo not given), in assay [5], the IA entry was “inactive”.
Turning to `CCC(Cc1ccc(OC)c(NC(=O)Nc2ccc(C(F)(F)F)cc2)c1)C(=O)O` (stereo not given), the IA result in assay [7], in assay [6] and in assay [5] was “inactive” each time.
With `CCC(Cc1ccc(OC)c(CNCc2ccc(C(F)(F)F)cc2)c1)C(=O)O` (stereo not given), the IA result in assay [5] was “inactive”.
On to `CCC(Cc1ccc(OC)c(C(=O)NCc2ccc(CCc3ccccc3)cc2)c1)C(=O)O` (stereo not given), for which the values for the EC50 in assay [1] and in assay [3] were 5.6 µM and 5.4 µM, respectively. The IA entry in assay [6] is “inactive”.
Take `CCC(Cc1ccc(OC)c(C(=O)NCc2ccccc2)c1)C(=O)O` (stereo not given): the EC50 in assay [1] came out at 2.3 µM; in assay [3], 10 µM. Moreover, the IA result in assay [8] was “inactive”.
`CCC(Cc1ccc(OC)c(C(=O)NCc2cccc(OC)c2)c1)C(=O)O` (stereo not given) displayed an EC50 in assay [1] of 3.1 µM. In addition, in assay [6], the IA entry is “inactive”.
On to `COc1ccc(CCC(=O)O)cc1C(=O)NCc1ccc(C(F)(F)F)cc1`, for which the IA result in assay [6] and in assay [5] was “inactive” throughout.
Regarding `COc1ccc(CC(C(=O)O)C(C)C)cc1C(=O)NCc1ccc(C(F)(F)F)cc1` (stereo not given), the IA result in assay [6] and in assay [5] was “inactive” in each case.
With `CCC(Cc1ccc(OC)c(C(=O)NCc2ccc(OC)cc2)c1)C(=O)O` (stereo not given), the concentration giving a half-maximal response (EC50) in assay [1] is 1.2 µM; in assay [2], 6.6 µM. Moreover, in assay [5], the IA entry was “inactive”.
On to `CCCC(Cc1ccc(OC)c(C(=O)NCc2ccc(C(F)(F)F)cc2)c1)C(=O)O` (stereo not given), for which the IA result in assay [5] was “inactive”.
Take `COc1ccc(CC(Sc2ccccc2)C(=O)O)cc1C(=O)NCc1ccc(C(F)(F)F)cc1` (stereo not given): the IA entry in assay [7], in assay [6] and in assay [5] was “inactive” each time.
For `CCC(Cc1ccc(OC)c(C(=O)NCc2ccccc2OC)c1)C(=O)O` (stereo not given), the midpoint of the response in assay [1], the EC50, lay at 9.4 µM. The IA result in assay [6] and in assay [5] was “inactive” each time.
`CCC(Cc1ccc(OC)c(C(=O)NCc2cccc(C(F)(F)F)c2)c1)C(=O)O` (stereo not given) gave a half-maximal effective concentration (EC50) in assay [1] of 1.8 µM. For the same compound, the IA entry in assay [8] and in assay [5] was “inactive” in each case.
On to `CCCCC(Cc1ccc(OC)c(C(=O)NCc2ccc(C(F)(F)F)cc2)c1)C(=O)O` (stereo not given), for which the IA entry in assay [4] is “inactive”.
`CCC(Cc1ccc(OC)c(C(=O)NCc2ccc(OCCc3ccccc3)cc2)c1)C(=O)O` (stereo not given): the concentration for a half-maximal effect (EC50) in assay [1] turned out to be 2.7 µM; in assay [3] it was 3 µM. For the same compound, the IA result in assay [6] was “inactive”.
`CCC(Cc1ccc(OC)c(C(=O)NCc2ccc(OC(F)(F)F)cc2)c1)C(=O)O` (stereo not given): the EC50 was 0.043 µM in assay [1] and 0.9 µM in assay [2]. Further, the IA entry in assay [5] is “inactive”.
Turning to `CCC(Cc1ccc(OC)c(C(=O)CCc2ccc(C(F)(F)F)cc2)c1)C(=O)O` (stereo not given), the IA entry in assay [8] is “inactive”.
The compound `CCC(Cc1ccc(OC)c(CNC(=O)c2ccc(C(F)(F)F)cc2)c1)C(=O)O` (stereo not given) returned an EC50 in assay [3] above 10 µM.
With `CCC(Cc1ccc(OC)c(C(=O)NCCc2ccc(C(F)(F)F)cc2)c1)C(=O)O` (stereo not given), the IA entry in assay [5] is “inactive”.
Consider `CCC(Cc1ccc(OC)c(C(=O)Nc2ccc(C(F)(F)F)cc2)c1)C(=O)O` (stereo not given), for which the IA result in assay [6] and in assay [5] was “inactive” throughout.
In the case of `CCC(Cc1ccc(OC)c(C(=O)N(C)Cc2ccc(C(F)(F)F)cc2)c1)C(=O)O` (stereo not given), the IA result in assay [7], in assay [6] and in assay [5] was “inactive” throughout.
As to `CCC(Cc1ccc(OC)c(C(=O)NCc2ccc(OCc3ccccc3)cc2)c1)C(=O)O` (stereo not given), the 50% effective concentration (EC50) in assay [1] was 1.5 µM. Further, the IA entry in assay [6] and in assay [5] was “inactive” in each case.
For the compound `CCSC(Cc1ccc(OC)c(C(=O)NCc2ccc(C(F)(F)F)cc2)c1)C(=O)O` (stereo not given), the results for the EC50 in assay [1], in assay [2] and in assay [3] were 1.6 µM, 3 µM and 2.8 µM, respectively.
`CCC(Cc1ccc(OC)c(C(=O)NCc2cccc(Oc3ccccc3)c2)c1)C(=O)O` (stereo not given): the figures for the EC50 in assay [1] and in assay [3] were 0.4 µM and 6.2 µM, respectively. Besides, the IA entry in assay [6] was “inactive”.
`CCC(Cc1ccc(OC)c(C(=O)NCc2ccc(-c3ccccc3)cc2)c1)C(=O)O` (stereo not given) gave an EC50 in assay [3] of 4 µM. Also, the IA entry in assay [6] was “inactive”.
Consider `CCC(Cc1ccc(OC)c(OCCc2ccc(C(F)(F)F)cc2)c1)C(=O)O` (stereo not given), for which the IA entry in assay [5] is “inactive”.
As to `COc1ccc(CC(Oc2ccccc2)C(=O)O)cc1C(=O)NCc1ccc(C(F)(F)F)cc1` (stereo not given), the IA result in assay [7], in assay [6] and in assay [5] was “inactive” in each case.
Turning to `CCC(Cc1ccc(OC)c(CC(=O)Nc2ccc(C(F)(F)F)cc2)c1)C(=O)O` (stereo not given), the IA result in assay [6] and in assay [5] was “inactive” throughout.
Consider `CCC(Cc1ccc(OC)c(CCCc2ccc(C(F)(F)F)cc2)c1)C(=O)O` (stereo not given), for which the IA result in assay [5] is “inactive”.
As to `COc1ccc(CC(C)(C)C(=O)O)cc1C(=O)NCc1ccc(C(F)(F)F)cc1`, the IA result in assay [6] and in assay [5] was “inactive” each time.
For the compound `CCC(Cc1ccc(OC)c(C(=O)NCc2ccccc2Oc2ccccc2)c1)C(=O)O` (stereo not given), the IA entry in assay [7], in assay [6] and in assay [5] was “inactive” each time.
Consider `COc1ccc(CC(C(=O)O)c2ccccc2)cc1C(=O)NCc1ccc(C(F)(F)F)cc1` (stereo not given), for which the IA entry in assay [7], in assay [6] and in assay [5] was “inactive” throughout.
